# Results reported in PubChem BioAssay.
# Calls of active or inactive are those of the source.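 How the source made its calls, unless noted: active means inhibition above 20% together with a positive visual image hit; inconclusive means visual image hit but inhibition not above 20%; inactive means no visual image hit.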
# Assays:
# [1] = inhibitors of TNFa-induced NFkB p65 translocation, primary screen, imaging, HUVEC, MLSMR starter and 10KST1 sets (AID 438); conditions: HUVEC TNFa-induced p65 nuclear translocation; cell count: measured here: nuclei count (cytotoxicity indicator), at 2.08 µM; inhibition: at 2 µM, stronger effect = higher value, 0% TNFa-plus-vehicle, 100% no-TNFa wells;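 further: compound added about 3h40 before a 20 min TNFalpha stimulation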;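 on inhibition: signal is the nuclear over cytoplasmic p65 intensity ratio per well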
# [2] = inhibitors of E-selectin induction by TNFa, primary screen, imaging, HUVEC, immunofluorescence, MLSMR starter and 10KST1 sets (AID 487;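 active means visually confirmed hit in the image check and inhibition above 20%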;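 on inhibition: signal is fraction of cell area covered by stained E-selectin grains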;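 on nuclei count: 100% = median nuclei count of all wells on the same plate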); conditions: HUVEC TNFalpha-induced E-selectin immunofluorescence imaging, at 2 µM; inhibition: stronger effect = higher value; nuclei count: measured here: cell number, toxicity
# [3] = DUSP6 inhibitors restoring Erk phosphorylation by chemical complementation, primary imaging in DUSP6-transfected HeLa (AID 609;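 active means compounds giving at least 50% inhibition in the cell-based MKP-3 phosphatase rescue imaging test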;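 on inhibition: phospho-Erk level distribution per well compared with pooled transfected vehicle control wells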); conditions: HeLa MKP-3 transfected, phospho-Erk imaging KS statistic, at 10 µM, cells stimulated with TPA for 15 min
# [4] = biological target: Dual specificity protein phosphatase 6 (Homo sapiens) (UniProt Q16828); experiment: as above; conditions: HeLa MKP-3 transfected, phospho-Erk imaging KS statistic; at 10 µM; stronger effect = higher value; cells stimulated with TPA for 15 min
# Dual specificity protein phosphatase 6 (Homo sapiens), sequence (Q16828 whole entry, looked up): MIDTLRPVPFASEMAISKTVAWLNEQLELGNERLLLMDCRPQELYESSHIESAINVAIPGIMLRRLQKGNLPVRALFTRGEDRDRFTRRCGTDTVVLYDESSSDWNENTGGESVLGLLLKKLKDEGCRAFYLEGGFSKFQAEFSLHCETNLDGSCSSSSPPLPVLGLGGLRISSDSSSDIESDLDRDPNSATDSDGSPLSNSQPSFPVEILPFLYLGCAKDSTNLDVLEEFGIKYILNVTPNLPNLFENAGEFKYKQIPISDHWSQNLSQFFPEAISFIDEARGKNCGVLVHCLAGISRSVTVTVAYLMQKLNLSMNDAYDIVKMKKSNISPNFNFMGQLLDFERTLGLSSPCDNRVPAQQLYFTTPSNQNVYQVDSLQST
# [5] = biological target: Voltage-gated potassium channel subunit beta-2 (Rattus norvegicus) (UniProt P62483); experiment: KvBeta enzyme negative modulators, primary screen, biochemical, NADPH fluorescence (AID 622;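 active means fluorescence slope higher than the sample average by over 3 SD, cut at about -0.22 in these data, passing the limit was not always enough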;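 further: slope of raw intensity against log time taken from 70 to 1610 s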); conditions: recombinant KvBeta, 4-cyanobenzaldehyde reduction, at 10 µM, stronger effect = higher value
# Voltage-gated potassium channel subunit beta-2 (Rattus norvegicus), sequence (P62483 whole entry, looked up): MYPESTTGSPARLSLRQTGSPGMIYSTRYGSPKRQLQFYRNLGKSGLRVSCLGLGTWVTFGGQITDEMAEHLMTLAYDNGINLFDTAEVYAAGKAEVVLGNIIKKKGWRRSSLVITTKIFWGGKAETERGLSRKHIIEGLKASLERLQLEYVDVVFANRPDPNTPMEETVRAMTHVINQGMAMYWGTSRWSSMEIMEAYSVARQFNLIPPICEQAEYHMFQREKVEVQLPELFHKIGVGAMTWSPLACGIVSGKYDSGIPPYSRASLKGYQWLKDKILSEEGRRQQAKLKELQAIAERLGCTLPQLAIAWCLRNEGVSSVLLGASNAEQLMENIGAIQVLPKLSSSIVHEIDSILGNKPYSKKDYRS
# [6] = biological target: Voltage-gated potassium channel subunit beta-2 (Rattus norvegicus) (UniProt P62483); experiment: KvBeta positive modulators, primary screen, biochemical, NADPH fluorescence (AID 623;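 active means NADPH fluorescence slope more negative than the mean of all samples by about 3 SD, 99.7% confidence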;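 further: fluorescence intensity change per second fitted from 20 to 320 s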); conditions: Recombinant KvBeta, NADPH fluorescence decrease slope, 10 min; at 10 µM; stronger effect = lower value
# [7] = biological target: Muscarinic acetylcholine receptor M4 (Homo sapiens) (UniProt P08173); experiment: compounds altering M4/GIRK thallium flux, either direction, primary screen, M4 allosteric agonist project, cell-based, HEK293 M4/GIRK, BTC-AM (AID 625;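 active means fluorescence slope after compound addition differing from the mean of all tested samples at 99.7% confidence, mostly higher but some lower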;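 further: thallium influx through GIRK channels coupled to M4 in HEK293 cells with BTC-AM dye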); conditions: at 10 µM, actives lie on both sides
# Muscarinic acetylcholine receptor M4 (Homo sapiens), sequence (P08173 whole entry, looked up): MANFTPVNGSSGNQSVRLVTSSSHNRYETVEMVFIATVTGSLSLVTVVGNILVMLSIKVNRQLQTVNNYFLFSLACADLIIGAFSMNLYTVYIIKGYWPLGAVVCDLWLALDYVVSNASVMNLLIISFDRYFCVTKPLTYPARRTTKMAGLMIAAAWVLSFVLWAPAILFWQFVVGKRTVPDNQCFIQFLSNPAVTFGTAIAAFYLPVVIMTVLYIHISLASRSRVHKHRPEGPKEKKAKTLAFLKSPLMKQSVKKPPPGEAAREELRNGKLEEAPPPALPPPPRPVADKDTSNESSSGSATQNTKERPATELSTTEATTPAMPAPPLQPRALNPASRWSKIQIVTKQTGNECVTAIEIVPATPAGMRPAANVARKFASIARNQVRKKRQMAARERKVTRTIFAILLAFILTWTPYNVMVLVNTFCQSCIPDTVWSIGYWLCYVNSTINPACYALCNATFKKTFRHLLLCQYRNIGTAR
# Method in brief: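 Material: M4/GIRK1/GIRK2 stable HEK293 cell line. Medium: pH 7.3 thallium assay buffer. Dosing: single compound concentration, 10 µM final. Schedule: 1 h dye loading, 2 min kinetic read. Measured by: kinetic fluorescence with BTC-AM dye. Read-out: post-addition slope, 15–24 s, of baseline-normalized fluorescence. Benchmarks: carbachol and DMSO controls.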
# [8] = inhibitors of larval lipid processing in zebrafish, primary screen, whole organism, PED6 fluorescence, gall bladder and intestine (AID 686;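 active means a full or partial loss of lipid-probe fluorescence in the fish gall bladder, intestine or both, judged by eye; inactive means no fluorescence loss, or compound toxic to the fish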;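 further: larvae 5 to 7 days old with five fish per well; signal comes from phospholipase A2 cleavage of quenched PED6 carried via bile; overnight exposure to compound and PED6 before scoring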); conditions: Zebrafish larvae PED6 lipid processing, fluorescence scoring; screened at 20 µM (by protocol)
# Method in brief: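 System: live zebrafish larvae aged 5-7 days, whole organism; measure: graded gall bladder and intestinal fluorescence inhibition per well; incubation: overnight exposure; reagent: ingested quenched lipid PED6 at 100 nM; signal: By-eye fluorescence microscopy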
# [9] = inhibitors of Chlamydomonas gravitaxis, primary screen, whole organism, Chlamydomonas reinhardtii, WT vs cilia-less mutant, absorbance, 96-well (AID 463189;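 active means inhibition at or above 50% relative to wild type and mutant plate controls; inactive means inhibition below 50%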;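 further: 0% = wild type cc124 cells in DMSO and 100% = ciliumless bld1 mutant cells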); conditions: OD600 absorbance, 2 days, at 10 µM, stronger effect = higher value
# [10] = measured here: cell density z-score
# [11] = measured here: nuclear c-Myc green intensity z-score
# [12] = measured here: nuclear pErk red intensity z-score, stronger effect = higher value
SMILES,cell count [1],inhibition [1],inhibition [2],nuclei count [2] [%],"z-score [3, 10]","z-score [3, 11]","z-score [3, 12]",inhibition [4],fluorescence slope [5],NADPH fluorescence slope [6],fluorescence slope [7],outcome [8],inhibition [9]
Cc1ccc(C(=O)NCCCNCCCNC(=O)c2ccc(C)nc2)cn1,393,-2.8% (inactive),-153% (inactive),151,0.349,-0.364,-0.725,3.56% (inactive),-0.471 (inactive),-8.7e-05 (inactive),0.00476 (inactive),inactive,0.875% (inactive)
N#CCCN(C(=O)c1ccco1)c1ccccc1,600,3.1% (inactive),-91% (inactive),128,0.6,-1.06,-0.443,1.42% (inactive),-0.462 (inactive),-0.000111 (inactive),0.00534 (inactive),inactive,-5.86% (inactive)
O=C(c1ccccc1)n1c(=S)nc2ccccn21,751,-1.4% (inactive),-18.3% (inactive),144,0.295,-2.19,0.415,7.21% (inactive),-0.421 (inactive),-3.2e-05 (inactive),0.00539 (inactive),inactive,3.62% (inactive)
Cc1c2c([n+]3n1CCC3)CC(C)(C)CC2=O,617,10.2% (inactive),-23.3% (inactive),121,-0.832,1.36,0.404,-7.67% (inactive),-0.443 (inactive),-3.2e-05 (inactive),0.00512 (inactive),inactive,-11.5% (inactive)
CCCc1cc(Nc2c(C)n(C)n(-c3ccccc3)c2=O)n2c(nc3ccccc32)c1C#N,336,-3.4% (inactive),-170% (inactive),134,-1.08,0.689,-0.99,-6.59% (inactive),-0.48 (inactive),-2.2e-05 (inactive),0.00467 (inactive),inactive,0.457% (inactive)
CCOC(=O)C(O)(C1C(=O)CC(C)(C)CC1=O)C(F)(F)F (configuration not stated),681,-12.6% (inactive),-174% (inactive),160,-0.979,0.326,3.57,-9.53% (inactive),-0.44 (inactive),-4.6e-05 (inactive),0.00523 (inactive),inactive,3.71% (inactive)
O=C(O)CCCC(=O)N1CCN(C(c2ccccc2)c2ccccc2)CC1,593,2% (inactive),16.4% (inactive),93.4,0.508,0.369,-2.19,-9.53% (inactive),-0.501 (inactive),-2.2e-05 (inactive),0.00548 (inactive),inactive,-16% (inactive)
CCc1ccc(-c2cn3nc(C)c(C)nc3n2)cc1,539,-0.3% (inactive),5.5% (inactive),143,0.256,-1.56,-0.591,9.91% (inactive),-0.0112 (inactive),2.5e-06 (inactive),0.00271 (inactive),inactive,23.7% (inactive)
O=C1C(=O)N(Cc2cccnc2)C(c2ccccn2)/C1=C(/O)c1ccc(Br)cc1 (configuration not stated),486,-5.3% (inactive),-24.5% (inactive),156,1.28,-0.786,-0.613,4.37% (inactive),-0.457 (inactive),-4.3e-05 (inactive),0.00516 (inactive),inactive,-1.46% (inactive)
COc1ccc(/C(O)=C2\C(=O)C(=O)N(c3cc(C)on3)C2c2ccccc2OC)cc1C (configuration not stated),556,-11.7% (inactive),9.9% (inactive),118,-1.41,-1.49,-1.43,-8.27% (inactive),-0.473 (inactive),-2.1e-05 (inactive),0.00597 (inactive),inactive,-0.426% (inactive)
CC(=O)NC(=O)Nc1sc(=S)n(C)c1C,329,-4.5% (inactive),-21.6% (inactive),71.6,0.847,-2.04,0.71,9.82% (inactive),-0.515 (inactive),4.8e-06 (inactive),0.00528 (inactive),inactive,30.1% (inactive)
Cn1c(=O)[nH]c(=O)c2c1nc(N1CCN(c3cccc(Cl)c3)CC1)n2CCCc1ccccc1,620,-6% (inactive),-19.3% (inactive),104,0.751,-1.24,-0.00216,24% (inactive),-0.442 (inactive),-6.2e-05 (inactive),0.0083 (inactive),inactive,-0.786% (inactive)
Cc1ccc(OCC(=O)N(C)CCc2ccccn2)cc1,475,-5.5% (inactive),-175% (inactive),159,-0.678,-1.49,1.57,-2.29% (inactive),-0.433 (inactive),-5.2e-05 (inactive),0.00557 (inactive),inactive,7.87% (inactive)
CCCCCOC(=O)C(C)c1c(C)[nH]c(=S)[nH]c1=O (configuration not stated),628,-1.4% (inactive),-25.9% (inactive),158,-0.614,-0.028,2.51,1.04% (inactive),-0.47 (inactive),-8.1e-05 (inactive),0.00582 (inactive),inactive,-3.91% (inactive)
COC(=O)c1ccc(C2/C(=C(\O)c3ccc4c(c3)OCCO4)C(=O)C(=O)N2CCCN(C)C)cc1 (configuration not stated),366,-2.2% (inactive),1.3% (inactive),91.5,-1.2,-0.278,0.407,9.82% (inactive),-0.442 (inactive),-0.000114 (inactive),0.00519 (inactive),inactive,25% (inactive)
N#Cc1c2c(c(-c3ccco3)[nH]c1=O)CCCC2,576,-5% (inactive),-60.2% (inactive),152,-0.652,0.857,0.409,-5.81% (inactive),-0.435 (inactive),-0.000117 (inactive),0.00432 (inactive),inactive,17% (inactive)
Fc1ccc2[nH]c3c(N4CCSCC4)ncnc3c2c1,664,-4.3% (inactive),0.7% (inactive),153,-0.905,0.444,1.27,-3.95% (inactive),-0.418 (inactive),-2.2e-05 (inactive),0.00396 (inactive),inactive; toxic,5.41% (inactive)
CCn1c(SCC(=O)Nc2ccccc2C(=O)OC)nnc1-c1ccc(N)cc1,653,2.4% (inactive),7.2% (inactive),176,0.614,0.0177,-0.913,22.1% (inactive),-0.46 (inactive),-4.1e-05 (inactive),0.00557 (inactive),inactive,19.8% (inactive)
Cc1nnc(N2CCCCC2)c2ccccc12,511,-5.6% (inactive),59.4% (inactive),87,-2.8,0.768,0.176,18.4% (inactive),-0.507 (inactive),-9.4e-06 (inactive),0.0054 (inactive),inactive,47.9% (inactive)
N#Cc1c(N2CCOCC2)nc(-c2ccco2)c2c1CCCC2,536,-3% (inactive),-19.5% (inactive),96.6,0.112,0.592,-1.17,-2.09% (inactive),-0.412 (inactive),-2e-05 (inactive),0.00398 (inactive),inactive,18.9% (inactive)
COC(=O)C(NC(=O)c1ccco1)(Nc1ccc(Br)cn1)C(F)(F)F (configuration not stated),717,-8.8% (inactive),13.2% (inactive),147,-0.772,-0.373,1.11,-5.81% (inactive),-0.457 (inactive),-6.6e-05 (inactive),0.00446 (inactive),inactive,4.54% (inactive)
O=C(CC1SC2=NCCN2C1=O)Nc1ccccc1 (configuration not stated),693,-7.8% (inactive),-79.2% (inactive),167,-0.578,0.509,0.504,18.6% (inactive),-0.42 (inactive),-5.8e-05 (inactive),0.00447 (inactive),inactive,-0.757% (inactive)
CCN(CC)c1ccc(C2Nc3cccc4cccc(c34)N2)c(O)c1,571,2.2% (inactive),-102% (inactive),134,0.205,-0.845,-0.409,-0.584% (inactive),-0.397 (inactive),-7.3e-05 (inactive),0.00286 (inactive),active; no signal in gallbladder and intestine,40% (inactive)
Cc1ccc2[nH]c3c(c2c1)CN(C(=O)CN1CC(C)OC(C)C1)CC3 (configuration not stated),409,-6.9% (inactive),-299% (inactive),169,1.01,0.157,-0.0941,3.42% (inactive),-0.466 (inactive),-0.000107 (inactive),0.00334 (inactive),inactive,26.6% (inactive)
